Results collected from several papers.
Lines come from different studies, so protocols differ.
Target: Delta-type opioid receptor (OPRD1, Homo sapiens, UniProt P41143)
Effect on: ligand displacement
Tested at: 10 µM

assay	inhibition [%]	SMILES
radioligand	45	Cc1cc(-c2nc(CN3CCNCC3)no2)cc2c1C(=O)N(Cc1ccc(OC(F)(F)F)cc1)C2
radioligand	6	CCN(Cc1ccccc1C(F)(F)F)C(=O)C1CCN(S(=O)(=O)c2ccc3[nH]ncc3c2)CC1
radioligand	13	O=C1N=C(N2CCCCN2)S/C1=C\c1ccc(F)cc1O
	20.9	COc1cc(NC(C)=O)c(Cl)cc1C(=O)Nc1nccs1
	-11.4	N#Cc1cc(Cn2c(N3CCCC3)nc3ccccc32)ccc1F
radioligand	12	CCN(CC)c1ccc(C2Nc3ccc(C(=O)c4ccccc4)cc3NC3=C2C(=O)CC(C)(C)C3)cc1 (centres unmarked)
	-5.69	CCCNc1nc2ccccc2n1Cc1ccc(Cl)cc1
	33.4	O=C(c1ccc(Cl)cc1)N(Cc1ccccc1)C1CCCCC1
